In PMC4289021 (Nature, 2014):
Positions count from the first letter of the chain named.

Experiments:
[1] = target: T1, K61A RNF146(RING-WWE) (Mus musculus, UniProt Q9CZW6, K63A); assay: ITC, iso-ADPr binding to K61A RNF146; settings: 25 °C, K61A mutant
T1 sequence (Q9CZW6 32-185 K63A): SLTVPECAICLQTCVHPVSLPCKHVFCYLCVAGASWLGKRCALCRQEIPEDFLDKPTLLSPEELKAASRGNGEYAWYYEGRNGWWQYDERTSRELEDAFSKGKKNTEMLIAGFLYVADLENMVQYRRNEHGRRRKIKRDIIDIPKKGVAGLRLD
Procedure, shortened: (§1)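 Calorimetry at 25 °C on untagged mouse RNF146(RING-WWE), wild type or site-directed mutants. Protein and iso-ADPr were exchanged by Superdex 75 SEC into 20 mM HEPES pH 7.5, 150 mM NaCl, 1 mM DTT. Cell held ~15–20 μM protein. Ligand ~500 μM in the same buffer. Both were degassed. Injections of 5 μL every 5 min, 25–40 total. Kd came from a one-site model fit.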

[2] = tested on: RNF146(RING-WWE) K61D; assay: E2~Ub/lysine reactivity assay, K61D mutant; type: biochemical, mouse; settings: 8 μM E3, 25 μM iso-ADPr
Procedure, shortened: (§2)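 Mouse RNF146(RING-WWE) (residues 30–183), made from a GST-tagged construct with TEV cleavage, or His6-T7-tagged full-length RNF146. UbcH5~Ub was charged by wheat E1 (1.5 μM) with 100 μM E2, 200 μM K0 Ub, 2.5 mM MgCl2 and 2 mM ATP in PBS at 37 °C for 30 min, then SEC-purified. Final: 25 μM E2, 4 or 8 μM E3, ± iso-ADPr. Started with 40 mM L-lysine at 35 °C; sampled 1–15 min; non-reducing SDS-PAGE, Coomassie/Oriole stain.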

[3] = target: T2, RNF146(RING-WWE) (residues 30–183) (Mus musculus, UniProt Q9CZW6); assay: ITC, iso-ADPr binding to WT RNF146
T2 sequence (Q9CZW6 32-185): T1 sequence (Q9CZW6 32-185 K63A) with A32K

[4] = target: T3, K61D RNF146(RING-WWE) (Mus musculus, UniProt Q9CZW6, K63D); assay: ITC, iso-ADPr binding to K61D RNF146; settings: 25 °C, K61D mutant
T3 sequence (Q9CZW6 32-185 K63D): T1 sequence (Q9CZW6 32-185 K63A) with A32D
Procedure, shortened: as §1

[5] = target: RNF146 WWE domain alone; settings: previously published; cited from earlier work
[6] = tested on: full-length RNF146 or RNF146(RING-WWE); assay: E2~Ub/lysine reactivity assay with UbcH5; type: biochemical, human
Procedure, shortened: as §2

[7] = tested on: RNF146 WWE domain; settings: cited from earlier work

SMILES	Kd [1] [nM]	activation of E2~Ub/lysine reactivity [2]	Kd ([3]; ITC, 25 °C, one-site model) [nM]	binding to RNF146(RING-WWE) relative to the WWE domain alone ([3]; ratio of Kd 39 nM vs 372 nM)	Kd [4] [nM]	Kd [5] [nM]	iso-ADPr concentration up to which the rate of E2~Ub/lysine reactivity increases ([6]; 3 min after lysine addition, 1.2 equiv.) [µM]	activation of Ub transfer from UbcH5~Ub to lysine ([6]; ligand added to full-length RNF146 or RING-WWE fragment, not RING-only construct)	binding to WWE domain [7]
Nc1ncnc2c1ncn2[C@@H]1O[C@H](COP(=O)(O)O)[C@@H](O)[C@H]1O[C@@H]1O[C@H](COP(=O)(O)O)[C@@H](O)[C@H]1O [iso-ADPr]	214	not activated	39	ten times tighter	457	372	5	robust activation	–
Nc1ncnc2c1ncn2[C@@H]1O[C@H](COP(=O)(O)OP(=O)(O)OC[C@H]2OC(O)[C@H](O)[C@@H]2O)[C@@H](O)[C@H]1O (stereo partly drawn) [ADPr, ADP-ribose]	–	–	–	–	–	–	–	–	does not bind
